Measurements published in ChEMBL document CHEMBL1158122, “Anti-inflammatory, anti-tumor-promoting, and cytotoxic activities of constituents of marigold (Calendula officinalis) flowers” (J Nat Prod, 2006).

Experiments:
[1] = Cytotoxicity against human Raji cells assessed as cell viability at 100 molar ratio; format: cell-based; details: read-out: Activity
Outline: (§1)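 Raji cells were treated with 32 pmol TPA to induce EBV early antigen activation. The test agent was added at 10, 100, 500 or 1000 mol ratio relative to TPA, and Raji cell viability was measured alongside EA activation.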

IGROV-1 = assay: Cytotoxicity against human IGROV1 cells after 48 hrs by SRB assay; format: functional; details: IGROV-1, 48 h
SN12C = assay: Cytotoxicity against human SN12C cells after 48 hrs by SRB assay; format: functional
OVCAR-8 = assay: Cytotoxicity against human OVCAR8 cells after 48 hrs by SRB assay; format: functional; details: OVCAR-8, 48 h
[2] = Cytotoxicity against human Hs 578T cells after 48 hrs by SRB assay; format: functional
TK-10 = assay: Cytotoxicity against human TK-10 cells after 48 hrs by SRB assay; format: functional; details: TK-10, 48 h
Outline: (§2)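 Tested in the NCI panel of 60 human tumour cell lines covering lung, colon, melanoma, renal, ovarian, breast and leukaemia. At least five concentrations were run in 10-fold dilutions starting from 10^-4 M. Exposure was continuous for 48 h. Growth or viability was estimated by sulforhodamine B protein staining, and GI50 values were reported.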

MDA-MB-231 = assay: Cytotoxicity against human MDA-MB-231 cells after 48 hrs by SRB assay; format: functional; details: MDA-MB-231, 48 h
OVCAR-5 = assay: Cytotoxicity against human OVCAR5 cells after 48 hrs by SRB assay; format: functional; details: OVCAR-5, 48 h
HCC 2998 = assay: Cytotoxicity against human HCC2998 cells after 48 hrs by SRB assay; format: functional; details: HCC 2998, 48 h
UACC-62 = assay: Cytotoxicity against human UACC-62 cells after 48 hrs by SRB assay; format: functional; details: UACC-62, 48 h; outline: as §2
KM12 = assay: Cytotoxicity against human KM12 cells after 48 hrs by SRB assay; format: functional; details: KM12, 48 h
NCI-H460 = assay: Cytotoxicity against human NCI-H460 cells after 48 hrs by SRB assay; format: functional; details: NCI-H460, 48 h
[3] = Cytotoxicity against human HCT 116 cells after 48 hrs by SRB assay; format: functional; details: HCT-116, 48 h
A549 = assay: Cytotoxicity against human A549 cells after 48 hrs by SRB assay; format: functional; details: A549, 48 h
SW-620 = assay: Cytotoxicity against human SW620 cells after 48 hrs by SRB assay; format: functional; details: SW-620, 48 h
SNB-19 = assay: Cytotoxicity against human SNB-19 cells after 48 hrs by SRB assay; format: functional; details: SNB-19, 48 h
HOP-62 = assay: Cytotoxicity against human HOP-62 cells after 48 hrs by SRB assay; format: functional; details: HOP-62, 48 h
SK-MEL-5 = assay: Cytotoxicity against human SK-MEL-5 cells after 48 hrs by SRB assay; format: functional; details: SK-MEL-5, 48 h
EKVX = assay: Cytotoxicity against human EKVX cells after 48 hrs by SRB assay; format: functional
OVCAR-3 = assay: Cytotoxicity against human OVCAR-3 cells after 48 hrs by SRB assay; format: functional; details: OVCAR-3, 48 h
U-251 = assay: Cytotoxicity against human U251 cells after 48 hrs by SRB assay; format: functional; details: U-251, 48 h; outline: as §2
SK-MEL-2 = assay: Cytotoxicity against human SK-MEL-2 cells after 48 hrs by SRB assay; format: functional; details: SK-MEL-2, 48 h
[4] = Cytotoxicity against human SK MEL28 cells after 48 hrs by SRB assay; format: functional; details: SK-MEL-28, 48 h
MCF7 = assay: Cytotoxicity against human MCF7 cells after 48 hrs by SRB assay; format: functional; details: MCF7, 48 h
HT-29 = assay: Cytotoxicity against human HT-29 cells after 48 hrs by SRB assay; format: functional; details: HT-29, 48 h
CAKI-1 = assay: Cytotoxicity against human Caki-1 cells after 48 hrs by SRB assay; format: functional; details: CAKI-1, 48 h
T47D = assay: Cytotoxicity against human T47D cells after 48 hrs by SRB assay; format: functional; outline: as §2
MOLT-4 = assay: Cytotoxicity against human MOLT-4 cells after 48 hrs by SRB assay; format: functional; details: MOLT-4, 48 h
K562 = assay: Cytotoxicity against human K-562 cells after 48 hrs by SRB assay; format: functional; details: K562, 48 h
RXF 393 = assay: Cytotoxicity against human […] cells after 48 hrs by SRB assay; format: functional; details: RXF 393, 48 h
MDA-MB-435 = assay: Cytotoxicity against human MDA-MB-435 cells after 48 hrs by SRB assay; format: functional; details: MDA-MB-435, 48 h
NCI-H322M = assay: Cytotoxicity against human NCI-H322M cells after 48 hrs by SRB assay; format: functional
PC-3 = assay: Cytotoxicity against human PC-3 cells after 48 hrs by SRB assay; format: functional; details: PC-3, 48 h
786-0 = assay: Cytotoxicity against human 786-0 cells after 48 hrs by SRB assay; format: functional; details: 786-0, 48 h
Raji [5] = assay: Inhibition of TPA-induced EBV-early antigen activation in human Raji cells at 10 molar ratio relative to TPA; format: cell-based; set-up: scale not given: the % may be the effect or the level left; details: human gammaherpesvirus 4
ACHN = assay: Cytotoxicity against human ACHN cells after 48 hrs by SRB assay; format: functional
Raji [6] = assay: Inhibition of TPA-induced EBV-early antigen activation in human Raji cells at 500 molar ratio relative to TPA; format: cell-based; set-up: scale not given: the % may be the effect or the level left; details: human gammaherpesvirus 4
LOX IMVI = assay: Cytotoxicity against human LOX IMVI cells after 48 hrs by SRB assay; format: functional
Raji [7] = assay: Inhibition of TPA-induced EBV-early antigen activation in human Raji cells at 1000 molar ratio relative to TPA; format: cell-based; set-up: scale not given: the % may be the effect or the level left; details: human gammaherpesvirus 4
CCRF-CEM = assay: Cytotoxicity against human CCRF-CEM cells after 48 hrs by SRB assay; format: functional
NCI-H226 = assay: Cytotoxicity against human NCI-H226 cells after 48 hrs by SRB assay; format: functional; details: NCI-H226, 48 h
HCT-15 = assay: Cytotoxicity against human HCT-15 cells after 48 hrs by SRB assay; format: functional; details: HCT-15, 48 h
Malme-3M = assay: Cytotoxicity against human MALME-3M cells after 48 hrs by SRB assay; format: functional
UO-31 = assay: Cytotoxicity against human UO-31 cells after 48 hrs by SRB assay; format: functional; details: UO-31, 48 h; outline: as §2
COLO 205 = assay: Cytotoxicity against human COLO205 cells after 48 hrs by SRB assay; format: functional; details: COLO 205, 48 h
[8] = Cytotoxicity against human Raji cells assessed as cell viability at 10 molar ratio; format: cell-based; details: read-out: Activity; outline: as §1
[9] = Cytotoxicity against human Raji cells assessed as cell viability at 1000 molar ratio; format: cell-based; details: read-out: Activity; outline: as §1
[10] = Inhibition of TPA-induced EBV-early antigen activation in human Raji cells relative to TPA; format: cell-based, human gammaherpesvirus 4
BT-549 = assay: Cytotoxicity against human BT-549 cells after 48 hrs by SRB assay; format: functional; details: BT-549, 48 h
NCI-H23 = assay: Cytotoxicity against human NCI-H23 cells after 48 hrs by SRB assay; format: functional; details: NCI-H23, 48 h
NCI-H522 = assay: Cytotoxicity against human NCI-H522 cells after 48 hrs by SRB assay; format: functional; details: NCI-H522, 48 h
Raji [11] = assay: Inhibition of TPA-induced EBV-early antigen activation in human Raji cells at 100 molar ratio relative to TPA; format: cell-based; set-up: scale not given: the % may be the effect or the level left; details: human gammaherpesvirus 4
NCI/ADR-RES = assay: Cytotoxicity against human NCI/ADR-RES cells after 48 hrs by SRB assay; format: functional
UACC-257 = assay: Cytotoxicity against human UACC-257 cells after 48 hrs by SRB assay; format: functional; details: UACC-257, 48 h; outline: as §2
SF-268 = assay: Cytotoxicity against human SF-268 cells after 48 hrs by SRB assay; format: functional; details: SF-268, 48 h
HL-60 = assay: Cytotoxicity against human HL-60 cells after 48 hrs by SRB assay; format: functional; details: HL-60, 48 h
[12] = Cytotoxicity against human Raji cells assessed as cell viability at 500 molar ratio; format: cell-based; details: read-out: Activity; outline: as §1

IC50 [10]: 479 molar ratio
Compound: COC(=O)[C@H]1O[C@@H](O[C@H]2CC[C@]3(C)[C@H]4CC=C5[C@@H]6CC(C)(C)CC[C@]6(C(=O)O)CC[C@@]5(C)[C@]4(C)CC[C@H]3C2(C)C)[C@H](O)[C@@H](O[C@@H]2O[C@H](CO)[C@H](O)[C@H](O)[C@H]2O)[C@@H]1O
viability at 100 molar ratio [1]: > 80%
GI50 (IGROV-1): 20.1 µM
GI50 (SN12C): 6.34 µM
GI50 (OVCAR-8): 9.96 µM
GI50 [2]: 8.77 µM
GI50 (TK-10): 7.22 µM
GI50 (MDA-MB-231): 7.28 µM
GI50 (OVCAR-5): 7.31 µM
GI50 (HCC 2998): 7.14 µM
GI50 (UACC-62): 6.23 µM
GI50 (KM12): 8.83 µM
GI50 (NCI-H460): 11.5 µM
GI50 [3]: 6.39 µM
GI50 (A549): 7.22 µM
GI50 (SW-620): 7.28 µM
GI50 (SNB-19): 6.82 µM
GI50 (HOP-62): 6.21 µM
GI50 (SK-MEL-5): 6.14 µM
GI50 (EKVX): 6.59 µM
GI50 (OVCAR-3): 13.9 µM
GI50 (U-251): 6.08 µM
GI50 (SK-MEL-2): 11.9 µM
GI50 [4]: 10.2 µM
GI50 (MCF7): 9.93 µM
GI50 (HT-29): 12.4 µM
GI50 (CAKI-1): 12.2 µM
GI50 (T47D): 8.16 µM
GI50 (MOLT-4): 2.17 µM
GI50 (K562): 8.17 µM
GI50 (RXF 393): 11.3 µM
GI50 (MDA-MB-435): 13.3 µM
GI50 (NCI-H322M): 7.59 µM
GI50 (PC-3): 6.43 µM
GI50 (786-0): 6.36 µM
Activity (Raji [5]): 100%
GI50 (ACHN): 5.99 µM
Activity (Raji [6]): 47.2%
GI50 (LOX IMVI): 6.27 µM
Activity (Raji [7]): 10%
GI50 (CCRF-CEM): 5.79 µM
GI50 (NCI-H226): 6.18 µM
GI50 (HCT-15): 6.57 µM
GI50 (Malme-3M): 6.22 µM
GI50 (UO-31): 33.3 µM
GI50 (COLO 205): 8.64 µM
viability at 10 molar ratio [8]: > 80%
viability at 1000 molar ratio [9]: 70%
GI50 (BT-549): 6.93 µM
GI50 (NCI-H23): 6.46 µM
GI50 (NCI-H522): 10.5 µM
Activity (Raji [11]): 71.2%
GI50 (NCI/ADR-RES): 7.24 µM
GI50 (UACC-257): 6.89 µM
GI50 (SF-268): 7.56 µM
GI50 (HL-60): 6.92 µM
viability at 500 molar ratio [12]: > 80%
